{"source": "ChEMBL document CHEMBL5303300", "about": "“EUbOPEN Chemogenomics Library - Multiplex” (2023)", "key": {"HEK-293T": {"system": "HEK-293T", "assay": "Multiplex assay against HEK293T", "assay_type": "toxicity, cell-based", "conditions": "human, number of replicates 2", "outline": "(§1)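 Live cells were stained at seeding with Hoechst33342, BioTracker Green Microtubule Cytoskeleton Dye, MitoTracker Red and Annexin V Alexa Fluor 680, then imaged on a CQ1 microscope at 37°C and 5% CO2 after compound addition. CellPathfinder machine-learning gating split cells into Hoechst high-intensity objects or normal cells. Normal cells were split into healthy, pyknosed or fragmented nuclei, and pyknosed cells into mitotic or apoptotic. Tubulin, mitochondrial-mass and membrane-permeability phenotypes are per cents of healthy-nucleus cells.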"}, "U2OS": {"system": "U2OS", "assay": "Multiplex assay against U2OS", "assay_type": "toxicity, cell-based", "conditions": "human, number of replicates 2", "outline": "as §1"}, "[1]": {"conditions": "24 h, 1 µM, compound concentration 1 uM"}, "[2]": {"conditions": "24 h, 10 µM, compound concentration 10 uM"}, "[3]": {"conditions": "48 h, 1 µM, compound concentration 1 uM"}, "[4]": {"conditions": "48 h, 10 µM, compound concentration 10 uM"}, "[5]": {"conditions": "12 h, 1 µM, compound concentration 1 uM"}, "[6]": {"conditions": "12 h, 10 µM, compound concentration 10 uM"}}, "note": "Where “and” joins values, the source holds several entries; their conditions need not be identical. Equal entries are not always repeated."}
{"compound": "Cn1cc(-c2ccc(N(C(=O)NCc3ccccc3)[C@H]3CC[C@H](Nc4ccc(C#N)cn4)CC3)cc2)ccc1=O", "values": [{"measurement": "Population Mitotic Cells (%)", "setting": "HEK-293T; [1]", "result": "65% and 68%"}, {"measurement": "Population Normal (%)", "setting": "HEK-293T; [1]", "result": "91% and 93%"}, {"measurement": "Population Pyknosed Nuclei (%)", "setting": "HEK-293T; [1]", "result": "7% and 8%"}, {"measurement": "Population Tubulin-Different-Phenotype (%)", "setting": "HEK-293T; [1]", "result": "33% and 30%"}, {"measurement": "Total Cell Count", "setting": "HEK-293T; [1]", "result": "908 and 972"}, {"measurement": "Population Apoptotic (%)", "setting": "HEK-293T; [2]", "result": "55% and 37%"}, {"measurement": "Population Fragmented Nuclei (%)", "setting": "HEK-293T; [2]", "result": "4% and 9%"}, {"measurement": "Population Healthy Nuclei (%)", "setting": "HEK-293T; [2]", "result": "86% and 77%"}, {"measurement": "Population Hoechst High Intensity Objects (%)", "setting": "HEK-293T; [2]", "result": "12% and 11%"}, {"measurement": "Population Membrane Permeable-Phenotype (%)", "setting": "HEK-293T; [2]", "result": "3% and 7%"}, {"measurement": "Population Mitochondria Different-Phenotype (%)", "setting": "HEK-293T; [2]", "result": "42% and 52%"}, {"measurement": "Population Mitotic Cells (%)", "setting": "HEK-293T; [2]", "result": "44% and 62%"}, {"measurement": "Population Normal (%)", "setting": "HEK-293T; [2]", "result": "87% and 88%"}, {"measurement": "Population Pyknosed Nuclei (%)", "setting": "HEK-293T; [2]", "result": "9% and 12%"}, {"measurement": "Population Tubulin-Different-Phenotype (%)", "setting": "HEK-293T; [2]", "result": "91% and 90%"}, {"measurement": "Total Cell Count", "setting": "HEK-293T; [2]", "result": "478 and 532"}, {"measurement": "Population Apoptotic (%)", "setting": "HEK-293T; [3]", "result": "9% and 8%"}, {"measurement": "Population Fragmented Nuclei (%)", "setting": "HEK-293T; [3]", "result": "10% and 11%"}, {"measurement": "Population Healthy Nuclei (%)", "setting": "HEK-293T; [3]", "result": 85, "unit": "%"}, {"measurement": "Population Hoechst High Intensity Objects (%)", "setting": "HEK-293T; [3]", "result": 9, "unit": "%"}, {"measurement": "Population Membrane Permeable-Phenotype (%)", "setting": "HEK-293T; [3]", "result": 6, "unit": "%"}, {"measurement": "Population Mitochondria Different-Phenotype (%)", "setting": "HEK-293T; [3]", "result": "1% and 0%"}, {"measurement": "Population Mitotic Cells (%)", "setting": "HEK-293T; [3]", "result": "90% and 91%"}, {"measurement": "Population Normal (%)", "setting": "HEK-293T; [3]", "result": 90, "unit": "%"}, {"measurement": "Population Pyknosed Nuclei (%)", "setting": "HEK-293T; [3]", "result": 3, "unit": "%"}, {"measurement": "Population Tubulin-Different-Phenotype (%)", "setting": "HEK-293T; [3]", "result": "14% and 16%"}, {"measurement": "Total Cell Count", "setting": "HEK-293T; [3]", "result": "2214 and 2329"}, {"measurement": "Population Apoptotic (%)", "setting": "HEK-293T; [4]", "result": "43% and 56%"}, {"measurement": "Population Fragmented Nuclei (%)", "setting": "HEK-293T; [4]", "result": "7% and 3%"}, {"measurement": "Population Healthy Nuclei (%)", "setting": "HEK-293T; [4]", "result": "79% and 86%"}, {"measurement": "Population Hoechst High Intensity Objects (%)", "setting": "HEK-293T; [4]", "result": "10% and 13%"}, {"measurement": "Population Membrane Permeable-Phenotype (%)", "setting": "HEK-293T; [4]", "result": "5% and 2%"}, {"measurement": "Population Mitochondria Different-Phenotype (%)", "setting": "HEK-293T; [4]", "result": "39% and 30%"}, {"measurement": "Population Mitotic Cells (%)", "setting": "HEK-293T; [4]", "result": "56% and 43%"}, {"measurement": "Population Normal (%)", "setting": "HEK-293T; [4]", "result": "89% and 86%"}, {"measurement": "Population Pyknosed Nuclei (%)", "setting": "HEK-293T; [4]", "result": "12% and 9%"}, {"measurement": "Population Tubulin-Different-Phenotype (%)", "setting": "HEK-293T; [4]", "result": "74% and 66%"}, {"measurement": "Total Cell Count", "setting": "HEK-293T; [4]", "result": "578 and 533"}, {"measurement": "Population Apoptotic (%)", "setting": "U2OS; [5]", "result": "50% and 60%"}, {"measurement": "Population Healthy Nuclei (%)", "setting": "U2OS; [5]", "result": "48% and 86%"}, {"measurement": "Population Hoechst High Intensity Objects (%)", "setting": "U2OS; [5]", "result": 0, "unit": "%"}, {"measurement": "Population Membrane Permeable-Phenotype (%)", "setting": "U2OS; [5]", "result": "0% and 3%"}, {"measurement": "Population Mitochondria Different-Phenotype (%)", "setting": "U2OS; [5]", "result": "5% and 3%"}, {"measurement": "Population Mitotic Cells (%)", "setting": "U2OS; [5]", "result": "50% and 39%"}, {"measurement": "Population Normal (%)", "setting": "U2OS; [5]", "result": 100, "unit": "%"}, {"measurement": "Population Pyknosed Nuclei (%)", "setting": "U2OS; [5]", "result": "14% and 12%"}, {"measurement": "Population Tubulin-Different-Phenotype (%)", "setting": "U2OS; [5]", "result": "55% and 75%"}, {"measurement": "Population Apoptotic (%)", "setting": "U2OS; [6]", "result": "93% and 59%"}, {"measurement": "Population Fragmented Nuclei (%)", "setting": "U2OS; [6]", "result": "16% and 12%"}, {"measurement": "Population Healthy Nuclei (%)", "setting": "U2OS; [6]", "result": "41% and 57%"}, {"measurement": "Population Hoechst High Intensity Objects (%)", "setting": "U2OS; [6]", "result": 0, "unit": "%"}, {"measurement": "Population Membrane Permeable-Phenotype (%)", "setting": "U2OS; [6]", "result": "20% and 21%"}, {"measurement": "Population Mitochondria Different-Phenotype (%)", "setting": "U2OS; [6]", "result": "33% and 16%"}, {"measurement": "Population Normal (%)", "setting": "U2OS; [6]", "result": "100% and 99%"}, {"measurement": "Population Pyknosed Nuclei (%)", "setting": "U2OS; [6]", "result": "41% and 30%"}, {"measurement": "Population Tubulin-Different-Phenotype (%)", "setting": "U2OS; [6]", "result": "40% and 48%"}, {"measurement": "Population Apoptotic (%)", "setting": "U2OS; [1]", "result": "66% and 60%"}, {"measurement": "Population Healthy Nuclei (%)", "setting": "U2OS; [1]", "result": "40% and 87%"}, {"measurement": "Population Hoechst High Intensity Objects (%)", "setting": "U2OS; [1]", "result": 0, "unit": "%"}, {"measurement": "Population Membrane Permeable-Phenotype (%)", "setting": "U2OS; [1]", "result": "0% and 3%"}, {"measurement": "Population Mitochondria Different-Phenotype (%)", "setting": "U2OS; [1]", "result": "0% and 1%"}, {"measurement": "Population Mitotic Cells (%)", "setting": "U2OS; [1]", "result": "33% and 40%"}, {"measurement": "Population Normal (%)", "setting": "U2OS; [1]", "result": "100% and 99%"}, {"measurement": "Population Pyknosed Nuclei (%)", "setting": "U2OS; [1]", "result": "19% and 9%"}, {"measurement": "Population Tubulin-Different-Phenotype (%)", "setting": "U2OS; [1]", "result": "63% and 79%"}, {"measurement": "Population Apoptotic (%)", "setting": "U2OS; [2]", "result": "90% and 75%"}, {"measurement": "Population Fragmented Nuclei (%)", "setting": "U2OS; [2]", "result": "8% and 11%"}, {"measurement": "Population Healthy Nuclei (%)", "setting": "U2OS; [2]", "result": 31, "unit": "%"}, {"measurement": "Population Hoechst High Intensity Objects (%)", "setting": "U2OS; [2]", "result": 0, "unit": "%"}, {"measurement": "Population Membrane Permeable-Phenotype (%)", "setting": "U2OS; [2]", "result": "36% and 21%"}, {"measurement": "Population Mitochondria Different-Phenotype (%)", "setting": "U2OS; [2]", "result": "27% and 46%"}, {"measurement": "Population Mitotic Cells (%)", "setting": "U2OS; [2]", "result": "9% and 24%"}, {"measurement": "Population Normal (%)", "setting": "U2OS; [2]", "result": "100% and 99%"}, {"measurement": "Population Pyknosed Nuclei (%)", "setting": "U2OS; [2]", "result": "60% and 56%"}, {"measurement": "Population Tubulin-Different-Phenotype (%)", "setting": "U2OS; [2]", "result": "36% and 69%"}, {"measurement": "Population Apoptotic (%)", "setting": "U2OS; [3]", "result": "85% and 68%"}, {"measurement": "Population Healthy Nuclei (%)", "setting": "U2OS; [3]", "result": "65% and 88%"}, {"measurement": "Population Hoechst High Intensity Objects (%)", "setting": "U2OS; [3]", "result": 0, "unit": "%"}, {"measurement": "Population Membrane Permeable-Phenotype (%)", "setting": "U2OS; [3]", "result": "2% and 1%"}, {"measurement": "Population Mitochondria Different-Phenotype (%)", "setting": "U2OS; [3]", "result": 0, "unit": "%"}, {"measurement": "Population Mitotic Cells (%)", "setting": "U2OS; [3]", "result": "14% and 31%"}, {"measurement": "Population Normal (%)", "setting": "U2OS; [3]", "result": 100, "unit": "%"}, {"measurement": "Population Pyknosed Nuclei (%)", "setting": "U2OS; [3]", "result": "11% and 8%"}, {"measurement": "Population Tubulin-Different-Phenotype (%)", "setting": "U2OS; [3]", "result": "70% and 85%"}, {"measurement": "Population Apoptotic (%)", "setting": "U2OS; [4]", "result": "78% and 88%"}, {"measurement": "Population Fragmented Nuclei (%)", "setting": "U2OS; [4]", "result": "30% and 10%"}, {"measurement": "Population Healthy Nuclei (%)", "setting": "U2OS; [4]", "result": "23% and 24%"}, {"measurement": "Population Hoechst High Intensity Objects (%)", "setting": "U2OS; [4]", "result": "0% and 2%"}, {"measurement": "Population Membrane Permeable-Phenotype (%)", "setting": "U2OS; [4]", "result": "40% and 37%"}, {"measurement": "Population Mitochondria Different-Phenotype (%)", "setting": "U2OS; [4]", "result": "40% and 37%"}, {"measurement": "Population Mitotic Cells (%)", "setting": "U2OS; [4]", "result": "21% and 11%"}, {"measurement": "Population Normal (%)", "setting": "U2OS; [4]", "result": "100% and 97%"}, {"measurement": "Population Pyknosed Nuclei (%)", "setting": "U2OS; [4]", "result": "45% and 65%"}, {"measurement": "Population Tubulin-Different-Phenotype (%)", "setting": "U2OS; [4]", "result": "40% and 52%"}]}
